H69AR inhibit: blocks growth of human H69AR lung tumor cells; H69AR lung tumor viability, ATP luminescence, 72 h; stronger effect = lower value; viability, % at 10 µM; actives 6% (n = 85,000); AID 598;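 active means viability at or below 40%; inactive means viability above 40%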;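 further: multidrug resistant small cell line overexpressing MRP-1 efflux transporter; 100% = mean luminescence of untreated control wells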
HUVEC prolif 384: blocks proliferation of human endothelial cells | viability, % at 10 µM (by protocol) | actives 1.1% (n = 86,000) | HUVEC proliferation, CellTiter-Glo luminescence, 72 h; stronger effect = lower value;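 active means viability at or below 30%; inactive means viability above 30%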;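 further: 100% = median luminescence of DMSO-only cell control wells on each plate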
cytoskel mod: modifiers of cytoskeleton assembly; actives 0.18% (n = 91,000); inhibition, % at 2 µM; AID 836; HUVEC TNFa F-actin phalloidin imaging, high content;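 active means inhibition above the batch mean plus 3 SD and confirmed as a hit by visual image inspection, cut at about 30% in these data, passing the limit was not always enough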
PTK2B oligo ant: antagonists of human Pyk2 oligomerization; Q293 cells, Pyk2 FERM NanoBiT luminescence; stronger effect = lower value; z-score (the deposit names both 25 µM and 10 µM); actives 0.83% (n = 99,000); AID 1347419;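 active means Z-score of -3 or lower, scaled per plate to the spread of control and sample wells; inactive means z-score above -3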;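 further: negative z-score means lost luminescence so less FERM oligomerization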
Target sequence (Q14289 whole entry, looked up): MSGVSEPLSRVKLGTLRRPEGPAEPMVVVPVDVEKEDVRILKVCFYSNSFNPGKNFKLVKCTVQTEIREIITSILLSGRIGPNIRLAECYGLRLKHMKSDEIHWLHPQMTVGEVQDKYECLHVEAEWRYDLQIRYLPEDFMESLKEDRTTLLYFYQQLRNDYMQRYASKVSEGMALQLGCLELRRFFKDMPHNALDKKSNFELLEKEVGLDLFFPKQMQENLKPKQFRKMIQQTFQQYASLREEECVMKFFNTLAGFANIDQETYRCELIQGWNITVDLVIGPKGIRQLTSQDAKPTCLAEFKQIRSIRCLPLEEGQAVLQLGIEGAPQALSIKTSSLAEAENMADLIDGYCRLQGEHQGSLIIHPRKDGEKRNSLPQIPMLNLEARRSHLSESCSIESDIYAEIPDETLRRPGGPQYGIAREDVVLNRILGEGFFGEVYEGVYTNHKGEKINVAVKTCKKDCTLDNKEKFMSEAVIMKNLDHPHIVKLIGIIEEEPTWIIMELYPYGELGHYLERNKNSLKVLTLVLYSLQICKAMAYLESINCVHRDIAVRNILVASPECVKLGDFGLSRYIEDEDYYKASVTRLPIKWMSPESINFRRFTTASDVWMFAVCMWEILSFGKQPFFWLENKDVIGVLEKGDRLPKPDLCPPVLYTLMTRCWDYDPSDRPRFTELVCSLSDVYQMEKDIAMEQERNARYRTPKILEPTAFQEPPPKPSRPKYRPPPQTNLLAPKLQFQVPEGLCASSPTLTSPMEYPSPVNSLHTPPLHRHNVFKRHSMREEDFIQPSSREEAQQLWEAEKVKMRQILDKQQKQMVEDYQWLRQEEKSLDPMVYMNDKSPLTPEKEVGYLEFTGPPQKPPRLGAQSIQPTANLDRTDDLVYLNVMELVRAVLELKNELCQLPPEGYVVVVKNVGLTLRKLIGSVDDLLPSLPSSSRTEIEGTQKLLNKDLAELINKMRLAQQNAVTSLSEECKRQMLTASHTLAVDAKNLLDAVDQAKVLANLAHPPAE
Jurkat tox 60K: cytotoxicity toward Jurkat cells; actives 1.2% (n = 56,000); Jurkat E6.1 viability, ATP luminescence, 48 h; inhibition, % at 4 µM;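 active means inhibition above the mean inhibition of all tested compounds plus 3 SD, cut at about 28% in these data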
Lung fibro prol: blocks proliferation of human lung fibroblasts. LL 47 human lung fibroblast viability, ATP luminescence; stronger effect = lower value. viability, % at 10 µM. actives 1.1% (n = 85,000). AID 719;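 active means viability at or below 50% in the single dose screen; inactive means viability above 50%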;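 further: compound exposure lasted 72 h before the ATP readout; 100% = median luminescence of untreated cell-only wells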
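Material: Human LL 47 lung fibroblast cells | Input: 1,150 cells/well | Buffer or medium: IMEM plus 15% FBS | Compound dosing: 0.1% DMSO in all compound wells | Times: Overnight cell rest, 72 h compound treatment at 37 °C | Signal: CellTiter-Glo luminescence measuring cellular ATP | Measure: % viability versus median cells-only luminescence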
The depositor's hits bear a star. An excerpt weighted towards active compounds, which were near 6% of everything screened.

CCOC(=O)C(Cc1ccccc1)NC(=O)Cn1nnc(-c2ccc(SC)cc2)n1 (centres undefined) was read as H69AR inhibit 96.8, HUVEC prolif 384 103.9, cytoskel mod 29.4, PTK2B oligo ant 1.57 and Lung fibro prol 98.7.
CC(C)Oc1ccc(/C=N/NC(=O)C(CSCc2ccccc2)NC(=O)c2ccc([N+](=O)[O-])cc2)cc1 (centres undefined) was read as H69AR inhibit 28.4*, HUVEC prolif 384 67.4, cytoskel mod -9.0, PTK2B oligo ant 0.64 and Lung fibro prol 66.0.
COc1ccc(OC)c(C2CC(c3c(-c4ccccc4)c4cc(Cl)ccc4[nH]c3=O)=NN2S(C)(=O)=O)c1 (centres undefined) was read as cytoskel mod -7.9 and PTK2B oligo ant -1.26.
`CCOc1ccc(NC(C)c2cc(Cl)ccc2O)cc1` (centres undefined) gave H69AR inhibit 78.2, HUVEC prolif 384 81.7, cytoskel mod -6.4, PTK2B oligo ant -1.19, Jurkat tox 60K 0.8 and Lung fibro prol 92.3.
Screening O=C(OCC(=O)N(C1CCCCC1)C1CCCCC1)c1cnccn1 returned H69AR inhibit 1.2*, HUVEC prolif 384 98.1, PTK2B oligo ant -0.32, Jurkat tox 60K 5.2 and Lung fibro prol 106.5.
Screening Cn1c(-c2sc3cc(C(F)(F)F)cnc3c2-c2cccnc2)n[nH]c1=S returned H69AR inhibit 31.8*, HUVEC prolif 384 104.5, cytoskel mod 13.7, PTK2B oligo ant -0.24 and Lung fibro prol 99.5.
c1ccc(C2=Nn3c(nnc3-c3ccncc3)SC2)cc1 was read as H69AR inhibit 80.8, HUVEC prolif 384 77.5, cytoskel mod 10.6, PTK2B oligo ant -0.4, Jurkat tox 60K -15.2 and Lung fibro prol 106.1.
Screening CC1CCCCN1C(=O)/C(=C\c1ccccc1)c1ccccc1 (centres undefined) returned cytoskel mod -7.5 and PTK2B oligo ant -2.06.
Screening CC(=O)Nc1ccc(OCC(O)CN2CCN(Cc3ccccc3)CC2)cc1 (centres undefined) returned H69AR inhibit 89.0, HUVEC prolif 384 93.7, cytoskel mod 10.7, PTK2B oligo ant -0.42, Jurkat tox 60K -3.6 and Lung fibro prol 104.2.
Screening Cc1onc(-c2ccccc2)c1C(=O)Nc1nc2c(s1)C(=O)CC(C)(C)C2 returned H69AR inhibit 89.7, HUVEC prolif 384 98.6, cytoskel mod 30.4, PTK2B oligo ant -3.83* and Lung fibro prol 105.4.
`COc1cccc(C(=O)Nc2nnc(-c3ccc(Cl)cc3)o2)c1` gave Jurkat tox 60K -2.9.
Screening COc1ccc(CCNC(=O)c2cc(-c3cc(C)c(C)cc3O)n[nH]2)cc1OC returned H69AR inhibit 29.0*, HUVEC prolif 384 94.2, cytoskel mod 0.5, PTK2B oligo ant -1.89, Jurkat tox 60K 11.9 and Lung fibro prol 101.3.
For CCCCNC(=O)NC1(C(F)(F)F)Oc2ccccc2O1 the results were H69AR inhibit 21.9*, HUVEC prolif 384 63.8, cytoskel mod 4.9, PTK2B oligo ant 0.3 and Lung fibro prol 93.3.
Cc1ccc(C)n1NC(=O)c1ccccc1O was read as H69AR inhibit 28.7*, HUVEC prolif 384 87.9, cytoskel mod 4.6, PTK2B oligo ant -0.12 and Lung fibro prol 44.5*.
COc1ccc2cc3cc(C(=O)Nc4ccc5c(c4)OCO5)oc3nc2c1 was read as H69AR inhibit 24.2*, HUVEC prolif 384 10.4*, cytoskel mod 1.5, PTK2B oligo ant -0.74, Jurkat tox 60K -4.3 and Lung fibro prol 108.1.
COc1cc(CN2C(=O)C(NC(=O)c3ccco3)(C(F)(F)F)C3=C2CC(C)(C)CC3=O)cc(OC)c1 (centres undefined) was read as H69AR inhibit 85.2, HUVEC prolif 384 111.9, cytoskel mod 1.8, PTK2B oligo ant -1.78 and Lung fibro prol 89.4.
For Cc1cc(C)nc(NC(=O)c2ccc(Cl)c(Cl)c2)n1 the results were H69AR inhibit 107.3, HUVEC prolif 384 99.9, cytoskel mod 8.8, PTK2B oligo ant 0.01 and Lung fibro prol 104.1.
For CCCSc1nc(NCc2ccco2)c2c3c(sc2n1)COC(C)(C)C3 the results were H69AR inhibit 33.6*, HUVEC prolif 384 87.8, cytoskel mod 0.1, PTK2B oligo ant 0.79 and Lung fibro prol 102.3.
For Cc1cccc(-c2nnc3n2N=C(c2ccccc2)CS3)c1 the results were H69AR inhibit 36.0*, HUVEC prolif 384 97.1, cytoskel mod -15.1, PTK2B oligo ant -1.71 and Lung fibro prol 90.9.
`Cc1cc(-c2ccccc2)nc(N2CCC(C(=O)NCC3CCCCC3)CC2)n1` gave H69AR inhibit 99.1, HUVEC prolif 384 68.0, cytoskel mod -16.1 and Lung fibro prol 96.3.
`O=c1[nH]c2cc3c(cc2cc1CN(CCc1ccccc1)Cc1nnnn1C1CCCC1)OCCO3` gave H69AR inhibit 35.5*, HUVEC prolif 384 77.2, cytoskel mod 10.0, Jurkat tox 60K -2.2 and Lung fibro prol 96.9.
CCOC(=O)c1cnc(-n2nc(C)cc2C)nc1Nc1ccccc1OC was read as cytoskel mod -6.3.
For COc1ccccc1NS(=O)(=O)c1ccc(NC(C)=O)cc1 the results were H69AR inhibit 95.4, HUVEC prolif 384 95.6, cytoskel mod -12.1, PTK2B oligo ant 0.14, Jurkat tox 60K -2.9 and Lung fibro prol 104.8.
For COc1ccc(Cc2nc(-c3ccc(NC(=O)c4cccnc4)cc3)no2)cc1 the results were H69AR inhibit 6.0*, HUVEC prolif 384 120.2, cytoskel mod 6.1, PTK2B oligo ant -0.2, Jurkat tox 60K 22.6 and Lung fibro prol 102.1.
Screening CCCCNC(=O)N(O)C1N(CCCC)C(=O)N(CC(=O)OC)C1(C)C (centres undefined) returned H69AR inhibit 95.6, HUVEC prolif 384 95.8, cytoskel mod -5.8, PTK2B oligo ant -0.38 and Lung fibro prol 100.8.
CCC(C)(C)c1ccc(OCCN2C(=O)NC(C)(C)C2=O)cc1 was read as H69AR inhibit 66.3, HUVEC prolif 384 89.3, cytoskel mod 10.8, PTK2B oligo ant -0.1 and Lung fibro prol 90.2.
For C=C(C)COc1ccc(-c2n[nH]c(C)c2Oc2ccccc2OC)c(O)c1 the results were H69AR inhibit 7.2*, HUVEC prolif 384 28.9*, cytoskel mod -1.6, PTK2B oligo ant -2.59, Jurkat tox 60K -2.0 and Lung fibro prol 86.6.
For C/C=C/COC(=O)c1[nH]c2c(c1C)C(=O)CC(c1ccco1)C2 (centres undefined) the results were H69AR inhibit 29.5*, HUVEC prolif 384 42.2, cytoskel mod -4.3, Jurkat tox 60K 98.7* and Lung fibro prol 53.0.
For Cc1cccc2cc(CN(Cc3nnnn3Cc3ccco3)C3CCCC3)c3nnnn3c12 the results were H69AR inhibit 52.8, HUVEC prolif 384 80.4, cytoskel mod -29.2, PTK2B oligo ant -0.64, Jurkat tox 60K -1.0 and Lung fibro prol 96.4.
`Cc1ccc(CNc2ccc3c(c2)OCO3)c(C)c1` gave H69AR inhibit 29.8*, HUVEC prolif 384 61.5, cytoskel mod 3.8, Jurkat tox 60K 8.8 and Lung fibro prol 94.6.
Screening CCOC(=O)C1=C(C)N=c2s/c(=C/c3ccccc3)c(=O)n2C1c1ccc(OC)c(OC)c1 (centres undefined) returned cytoskel mod 17.0 and PTK2B oligo ant -1.19.
